Results taken from ChEMBL document CHEMBL5036319, “Discovery of Novel Benzothiazepinones as Irreversible Covalent Glycogen Synthase Kinase 3β Inhibitors for the Treatment of Acute Promyelocytic Leukemia” (J Med Chem, 2021).

How the values were obtained:
[1] = Induction in caspase-mediated apoptosis in human NB-4 cells assessed as late apoptotic cells at 100 uM incubated for 24 hrs by Annexin V-FITC/propidium iodide staining based flow cytometry analysis (reference value: 1.06%); format: functional
[2] = Induction in caspase-mediated apoptosis in human NB-4 cells assessed as viable cells at 100 uM incubated for 24 hrs in presence of Z-VAD-FMK by Annexin V-FITC/propidium iodide staining based flow cytometry analysis (reference value: 96.8%); format: functional; settings: read-out: Activity
HL-60 = assay: Cytotoxicity against human HL-60 cells assessed as reduction in cell viability measured after 24 hrs by CCK-8 assay; format: functional, cell-based; settings: HL-60, 24 h
Procedure, shortened: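 Cells were grown in RPMI-1640 or high-glucose DMEM with 10% FBS at 37 °C, 5% CO2, and seeded at 3 × 10^4 cells/well. Exposure was 24 h across serial concentrations (0−1000 μM in the screen). […] Three independent experiments, mean ± SEM.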

[3] = Induction in caspase-mediated apoptosis in human NB4-DR1 cells assessed as viable cells at 12.5 uM incubated for 24 hrs in presence of Z-VAD-FMK by Annexin V-FITC/propidium iodide staining based flow cytometry analysis (reference value: 96.4%); format: functional; settings: read-out: Activity
[4] = Induction in caspase-mediated apoptosis in human NB4-DR1 cells assessed as late apoptotic cells at 25 uM incubated for 24 hrs in presence of Z-VAD-FMK by Annexin V-FITC/propidium iodide staining based flow cytometry analysis (reference value: 2.54%); format: functional
[5] = Cytotoxicity against HUVEC assessed as cell viability at 0 to 50 uM incubated for 24 hrs by CCK-8 assay relative to control; format: cell-based; settings: human, dose 0-50 µM, read-out: Activity
Procedure, shortened: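 HUVEC and LO2 normal cells were cultured in RPMI-1640 or DMEM with 10% FBS at 37 °C, 5% CO2, and seeded at 3 × 10^4 cells/well. They were exposed for 24 h to graded concentrations. CCK-8 incubation was 3 h at 37 °C, with A450 read and viability expressed versus untreated control. Three independent experiments, mean ± SEM.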

[6] = Induction in caspase-mediated apoptosis in human NB4-DR1 cells assessed as viable cells at 25 uM incubated for 24 hrs by Annexin V-FITC/propidium iodide staining based flow cytometry analysis (reference value: 96.9%); format: functional; settings: read-out: Activity
[7] = Induction in caspase-mediated apoptosis in human NB-4 cells assessed as early apoptotic cells at 25 uM incubated for 24 hrs by Annexin V-FITC/propidium iodide staining based flow cytometry analysis (reference value: 2.02%); format: functional
[8] = Induction in caspase-mediated apoptosis in human NB-4 cells assessed as necrotic cells at 100 uM incubated for 24 hrs by Annexin V-FITC/Propidium iodide staining based flow cytometry analysis (reference value: 0.352%); format: functional
[9] = Induction in caspase-mediated apoptosis in human NB-4 cells assessed as necrotic cells at 50 uM incubated for 24 hrs in presence of Z-VAD-FMK by Annexin V-FITC/propidium iodide staining based flow cytometry analysis (reference value: 0.167%); format: functional
[10] = Induction in caspase-mediated apoptosis in human NB4-DR1 cells assessed as late apoptotic cells at 12.5 uM incubated for 24 hrs in presence of Z-VAD-FMK by Annexin V-FITC/propidium iodide staining based flow cytometry analysis (reference value: 2.54%); format: functional
[11] = Induction in caspase-mediated apoptosis in human NB-4 cells assessed as necrotic cells at 100 uM incubated for 24 hrs in presence of Z-VAD-FMK by Annexin V-FITC/propidium iodide staining based flow cytometry analysis (reference value: 0.167%); format: functional
[12] = Induction in caspase-mediated apoptosis in human NB4-DR1 cells assessed as late apoptotic cells at 50 uM incubated for 24 hrs by Annexin V-FITC/propidium iodide staining based flow cytometry analysis (reference value: 1.47%); format: functional

C=CC(=O)N1C(=O)CC(c2ccc(F)cc2)Sc2ccccc21 (stereo not drawn)
Activity [1]: 85.5%
viability at 100 µM [2]: 72.2%
IC50 (HL-60): 86.3 µM
viability at 12.5 µM [3]: 96.1%
Activity [4]: 5.45%
viability at 24 h, up to 50 µM [5]: > 80%
viability at 25 µM [6]: 81.8%
Activity [7]: 6.44%
Activity [8]: 4.39%
Activity [9]: 1.52%
Activity [10]: 2.74%
Activity [11]: 2.88%
Activity [12]: 16.1%
